Laboratory results from ChEMBL document CHEMBL4725282, “Discovery of a Conformationally Constrained Oxazolidinone with Improved Safety and Efficacy Profiles for the Treatment of Multidrug-Resistant Tuberculosis” (J Med Chem, 2020).

Columns and labels:
[1] = Half life in Beagle dog hepatocytes at 2 uM by LC-MS/MS analysis; type: ADME, cell-based, Canis lupus familiaris, Hepatocyte
Procedure, shortened: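 Hepatocytes (male CD-1 mouse, male SD rat, male beagle dog, male cynomolgus monkey, pooled human), final 1 μM compound and 1 million cells/mL, made by mixing 2 μM compound with 2 million cells/mL. Incubated at 37 °C in a CO2 incubator; sampled at 0, 15, 30, 60, 90 and 120 min. Quenched with methanol/ACN containing 0.1% formic acid. Parent remaining measured by LC-MS/MS.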

[2] = target: T1, Cytochrome P450 1A2 (Homo sapiens, UniProt P05177); assay: Inhibition of CYP1A2 in human liver microsomes after 20 mins by LC-MS/MS analysis; type: ADME
T1 sequence (P05177 whole entry): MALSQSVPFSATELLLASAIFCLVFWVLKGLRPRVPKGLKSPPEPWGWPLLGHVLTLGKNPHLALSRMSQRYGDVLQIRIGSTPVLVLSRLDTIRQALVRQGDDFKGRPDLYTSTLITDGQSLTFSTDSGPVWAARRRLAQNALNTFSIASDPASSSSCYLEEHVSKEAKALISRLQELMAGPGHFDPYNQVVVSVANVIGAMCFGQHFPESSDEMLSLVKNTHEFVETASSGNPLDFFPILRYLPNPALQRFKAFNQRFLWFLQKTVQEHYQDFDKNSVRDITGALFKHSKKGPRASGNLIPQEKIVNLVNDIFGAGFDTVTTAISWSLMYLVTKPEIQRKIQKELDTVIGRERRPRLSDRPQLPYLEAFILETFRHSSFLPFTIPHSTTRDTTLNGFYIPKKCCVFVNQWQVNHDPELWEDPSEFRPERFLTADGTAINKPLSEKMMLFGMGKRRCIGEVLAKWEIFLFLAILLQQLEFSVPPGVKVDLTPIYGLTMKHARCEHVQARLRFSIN
Procedure, shortened: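 Human liver microsomes (0.2 mg/mL) in phosphate buffer, 20 min incubation with compound at 0.1-50 μM alongside isoform-specific substrates and a positive control. Substrate remaining monitored by LC-MS/MS at each concentration; IC50 derived.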

[3] = Genotoxicity in CHO-WBL cells assessed as chromosome aberration at 20 to 150 ug/ml measured after 20 hrs in presence of S9 fraction by Giemsa staining based; type: toxicity, subcellular, Cricetulus griseus; conditions: chinese hamster, s9, 20 h, dose 20-150 µg/ml
Procedure, shortened: (§1)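 CHO-WBL cells in McCoy's 5A with 10% FBS, seeded 20-24 h before treatment. Compound in DMSO, with or without serum-free S-9 mix. Treatment either 3 h, then HBSS wash and 17 h further culture, or 20 h; harvest at 20 h from treatment start. Colcemid 0.1 μg/mL for the final 2 h, hypotonic KCl, methanol:acetic acid fixation, Giemsa stain. 300 metaphases per concentration (150 per duplicate flask) scored.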

[4] = Toxicity in female Sprague-Dawley rat assessed as ophthalmic changes at 50 to 450 mg/kg/day, po administered for 4 weeks measured within 7 days of post last dose; type: organism-based; conditions: in vivo, 672 h, dose 50-450 mg/kg/day
Procedure, shortened: (§2)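 SD rats, 6-7 weeks old (96 in total), split into vehicle, 50, 150 and 450 mg/kg/day groups of 12 females and 12 males each, given oral doses once daily for 4 weeks, then 2 weeks of recovery. Mortality, body weight, food intake, eyes, urine and neuropsychic signs were observed. Organ and bone marrow histopathology was done on 8 rats per sex per group after the last dose and on the remaining 4 per sex after 14 days of recovery.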

[5] = Toxicity in female Sprague-Dawley rat assessed as histopathological changes at 50 to 450 mg/kg/day, po administered for 4 weeks measured post last dose; type: organism-based; conditions: in vivo, 672 h, dose 50-450 mg/kg/day; procedure, shortened: as §2
[6] = Toxicity in female Sprague-Dawley rat assessed as effect on food consumption at 50 to 450 mg/kg/day, po administered for 4 weeks followed by 2 week recovery period measured at 1 week interval; type: organism-based; conditions: in vivo, 672 h, dose 50-450 mg/kg/day; procedure, shortened: as §2
[7] = Toxicity in female Sprague-Dawley rat assessed as abnormalities in urine at 50 to 450 mg/kg/day, po administered for 4 weeks followed by 2 week recovery period measured within last 7 days of recover period; type: organism-based; conditions: in vivo, 672 h, dose 50-450 mg/kg/day
Procedure, shortened: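 SD rats, 6-7 weeks, 12 male and 12 female per group. Oral dosing once daily at 50, 150 or 450 mg/kg/day or vehicle for 4 weeks, then 2-week recovery. 8 per sex dissected after last dose, remaining 4 per sex after 14-day recovery. Body weight, urine, food intake and clinical signs monitored.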

[8] = Toxicity in male Sprague-Dawley rat assessed as changes in neuropsychic symptoms at 50 to 450 mg/kg/day, po administered for 4 weeks followed by 2 week recovery period measured during last 24 hrs of recovery period; type: organism-based; conditions: in vivo, 672 h, dose 50-450 mg/kg/day
Procedure, shortened: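 SD rats aged 6-7 weeks, 12 male and 12 female per group, in four groups: vehicle control, 50, 150 and 450 mg/kg/day. Dosing was oral, once daily, for 4 weeks, then a 2-week recovery period. Clinical symptoms were observed starting before administration. 8 per sex were dissected after the last dose and the remaining 4 per sex after 14 days of recovery.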

[9] = Toxicity in male Sprague-Dawley rat assessed as change in mean corpuscular volume at 50 mg/kg/day, po administered for 4 weeks followed by 2 week recovery period (Rvb =57.5 +/- 2.0 fL); type: organism-based; conditions: in vivo, 672 h
[10] = Toxicity in female Sprague-Dawley rat assessed as change in mean corpuscular hemoglobin at 50 mg/kg/day, po administered for 4 weeks followed by 2 week recovery period (Rvb =18.5 +/- 0.6 pg); type: organism-based; conditions: in vivo, 672 h
[11] = Toxicity in female Sprague-Dawley rat assessed as change in hemoglobin count at 50 mg/kg/day, po administered for 4 weeks followed by 2 week recovery period (Rvb =136 +/- 7 g/L); type: organism-based; conditions: in vivo, 672 h
[12] = Toxicity in male Sprague-Dawley rat assessed as change in white blood cell count at 150 mg/kg/day, po administered for 4 weeks followed by 2 week recovery period (Rvb =6.12 +/- 1.10 10^9/L); type: organism-based; conditions: in vivo, 672 h
Procedure, shortened: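 SD rats aged 6-7 weeks, 24 per group (12 female, 12 male): vehicle, 50, 150 or 450 mg/kg/day given orally once daily for 4 weeks, then 2-week recovery. 8 per sex per group dissected after the last dose and 4 per sex after 14-day recovery. Hematology included WBC count, reported as mean ± SD (n = 12), compared with vehicle.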

[13] = Toxicity in female Sprague-Dawley rat assessed as change in mean corpuscular volume at 150 mg/kg/day, po administered for 4 weeks followed by 2 week recovery period (Rvb =56.1 +/- 0.8 fL); type: organism-based; conditions: in vivo, 672 h
[14] = Toxicity in female Sprague-Dawley rat assessed as change in hemoglobin count at 150 mg/kg/day, po administered for 4 weeks followed by 2 week recovery period (Rvb =136 +/- 7 g/L); type: organism-based; conditions: in vivo, 672 h
[15] = Toxicity in female Sprague-Dawley rat assessed as change in hematocrit level at 150 mg/kg/day, po administered for 4 weeks followed by 2 week recovery period (Rvb =41.1 +/- 1.4 %); type: organism-based; conditions: in vivo, 672 h
[16] = Toxicity in male Sprague-Dawley rat assessed as change in lymphocyte level at 150 mg/kg/day, po administered for 4 weeks followed by 2 week recovery period (Rvb =77.4 +/- 3.7 %); type: organism-based; conditions: in vivo, 672 h
[17] = Genotoxicity in CHO-WBL cells assessed as chromosome aberration at 90 to 397.1 ug/ml measured after 20 hrs in absence of S9 fraction by Giemsa staining based; type: toxicity, cell-based, Cricetulus griseus; conditions: chinese hamster, dose 90-397.1 µg/ml; procedure, shortened: as §1

Row | Compound | half-life at 2 µM [1] [h] | IC50 [2] [µM] | Activity [3] | Activity [4] | Activity [5] | Activity [6] | Activity [7] | Activity [8] | Activity [9] [fL] | Activity [10] [pg] | Activity [11] [g/L] | Activity [12] | Activity [13] [fL] | Activity [14] [g/L] | Activity [15] [%] | Activity [16] [%] | Activity [17]
1 | CC(=O)NC[C@@H]1OC(=O)N2c3cc(F)c(N4CCSCC4)cc3OC[C@@H]12 | 1.13 | > 50 | Non-Toxic | Non-Toxic | Non-Toxic | Non-Toxic | Non-Toxic | Non-Toxic | 59.7 | 18.5 | 126 | 6.11 10^9/L | 56.6 | 124 | 37.4 | 77.3 | –
2 | CC(=O)NC[C@@H]1OC(=O)N2c3cc(F)c(N4CC[S+]([O-])CC4)cc3OC[C@@H]12 | – | – | – | – | – | – | – | – | – | – | – | – | – | – | – | – | Non-Toxic
